Experimental data from different studies.
Organism: Escherichia coli
Read-out: microbial killing

For `COc1c(C)c(OC(=O)c2ccc(C)cc2)c(C)c(O)c1C(=O)/C=C/c1ccccc1`, the MBC was > 5000 µg/mL (broth dilution; ATCC25922).
The MBC of `O=c1[nH]cc(F)c(=O)[nH]1` is reported as > 32 µg/mL (broth dilution; 48 h).
The MBC of `N#CC(=Cc1cn(-c2ccccc2)nc1-c1ccccc1)C1=NC(=O)CS1` is reported as 0.25 µg/mL (broth dilution).
`COc1cc(Cc2cnc(N)nc2N)cc(OC)c1OC` has an MBC of > 32 µg/mL (broth dilution; 48 h).
With `CO[C@H]1O[C@H](COC(c2ccccc2)(c2ccccc2)c2ccccc2)[C@@H](OC(=O)c2ccc(C(C)(C)C)cc2)[C@H](OC(=O)c2ccc(C(C)(C)C)cc2)[C@H]1OC(=O)c1ccc(C(C)(C)C)cc1` the MBC was 16 µg/mL (broth dilution).
`COc1c(C)c(OC)c(C(=O)/C=C/c2ccccc2)c(OC)c1C` gave an MBC of > 5000 µg/mL (broth dilution; ATCC25922).
For `CCn1cc(C(=O)O)c(=O)c2cc(F)c(N3CCNCC3)cc21`, the MBC was 1 µM (broth dilution; ATCC 8739; ATCC8739).
`COc1c(C)c(OC(=O)c2ccccc2)c(C)c(O)c1C(=O)/C=C/c1ccccc1` has an MBC of > 5000 µg/mL (broth dilution; ATCC25922).
`O=C(O)c1cn(C2CC2)c2cc(N3CCNCC3)c(F)cc2c1=O` gave an MBC of 0.25 µg/mL (broth dilution).
For `CN[C@H](CC(C)C)C(=O)N[C@H]1C(=O)N[C@@H](CC(N)=O)C(=O)N[C@H]2C(=O)N[C@H]3C(=O)N[C@H](C(=O)N[C@H](C(=O)O)c4cc(O)cc(O)c4-c4cc3ccc4O)[C@H](O)c3ccc(c(Cl)c3)Oc3cc2cc(c3O[C@@H]2O[C@H](CO)[C@@H](O)[C@H](O)[C@H]2O[C@H]2C[C@](C)(N)[C@H](O)[C@H](C)O2)Oc2ccc(cc2Cl)[C@H]1O`, the MBC was > 128 µM (broth dilution; ATCC 8739; ATCC8739).
`N#CC(=Cc1ccccc1O)C1=NC(=O)C(=Cc2cn(-c3ccccc3)nc2-c2ccccc2)S1` gave an MBC of 0.5 µg/mL (broth dilution).
`CNC1=C([N+](=O)[O-])C2(C(=O)Nc3ccccc32)C2=C(O1)C(=O)c1ccccc1C2=O` (stereo not drawn) has an MBC of ≤ 500 µg/mL (ATCC25922).
